Test results from ChEMBL document CHEMBL4145483, “Quinoxaline derivatives as new inhibitors of coxsackievirus B5” (Eur J Med Chem, 2018).
The source made the active and inactive calls. The calls are words filed in the database; no cut-off is given here.

Columns and labels:
[1] = Cytotoxicity against human MT4 cells assessed as reduction in cell viability after 48 to 96 hrs by MTT assay; format: cell-based
Method in brief: (§1)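 Cells are grown in medium with serum: MT-4 at 4×10^5 cells/ml in RPMI-1640 with 10% FBS; MDBK at 6×10^5 in MEM-E with 10% horse serum; BHK at 1×10^6 in MEM-E with 10% FBS; Vero-76 at 4×10^5 in D-MEM with 10% FBS. Serial dilutions are added at 37 °C, 5% CO2, and viability is read by MTT after 48–96 h. CC50 comes from linear regression. For MDBK, selectivity index is CC50/BVDV EC50.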

[2] = tested on: Human immunodeficiency virus 1; test: Antiviral activity against HIV1 3B infected in human MT4 cells assessed as protection against virus-induced cytopathic effect after 3 to 4 days by MTT assay; format: functional, organism-based; conditions: Human immunodeficiency virus 1, 3B
Method in brief: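 MT-4 cells in exponential growth are acutely infected with HIV-1 at m.o.i. 0.01 and exposed to serial compound dilutions. Viability is read by MTT after 3–4 days at 37 °C. EC50 is the concentration giving 50% protection from virus-induced cytopathogenicity, and CC50 is taken from mock-infected MT-4 cells. Both are fitted by linear regression, and the selectivity index is CC50/EC50.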

[3] = Cytotoxicity against MDBK cells assessed as reduction in cell viability after 48 to 96 hrs by MTT assay; format: cell-based, Bos taurus; conditions: cattle; method in brief: as §1
[4] = tested on: Bovine viral diarrhea virus 1; test: Antiviral activity against BVDV NADL ATCC VR-534 infected in MDBK cells assessed as protection against virus-induced cytopathic effect after 3 to 4 days by MTT assay; format: functional, organism-based, Bovine viral diarrhea virus 1-NADL; conditions: Bovine viral diarrhea virus isolates and strains, ATCC VR-534, MDBK
Method in brief: (§2)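 Cytopathic-effect protection assay. MDBK (BVDV) or BHK (Reo-1) cells are infected in the presence of serial compound dilutions. After 3 or 4 days at 37 °C, viability is read by MTT. EC50 is the concentration giving 50% protection from virus-induced cytopathogenicity, derived by linear regression.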

[5] = Cytotoxicity against golden hamster BHK21 cells assessed as reduction in cell viability after 48 to 96 hrs by MTT assay; format: cell-based, Mesocricetus auratus, BHK-21; method in brief: as §1
Yellow fever virus = test: Antiviral activity against Yellow fever virus 17D infected in golden hamster BHK21 cells assessed as protection against virus-induced cytopathic effect after 3 to 4 days by MTT assay; format: functional, organism-based; conditions: BHK-21
[6] = tested on: Mammalian orthoreovirus 1; test: Antiviral activity against Reovirus 1 3651 ATCC VR-214 infected in golden hamster BHK21 cells assessed as protection against virus-induced cytopathic effect after 3 to 4 days by MTT assay; format: functional, organism-based; conditions: Mammalian orthoreovirus 1, 3651 ATCC VR-214, BHK-21; method in brief: as §2
[7] = Cytotoxicity against African green monkey Vero 76 cells assessed as reduction in cell viability after 48 to 96 hrs by MTT assay; format: cell-based; conditions: chlorocebus sabaeus; method in brief: as §1
Coxsackievirus B5 [8] = test: Antiviral activity against Coxsackievirus B5 Ohio-1 ATCC VR 29 infected in African green monkey Vero 76 cells after 3 days by plaque reduction assay; format: functional, organism-based; conditions: Enterovirus B, Ohio-1 ATCC VR 29, Vero 76, 72 h
Method in brief: (§3)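 Plaque reduction in Vero-76 monolayers, with cytotoxicity measured in parallel on the same plate. EC50 is the concentration reducing plaque number by 50%, derived by linear regression. CC50 is the concentration reducing viability of mock-infected Vero-76 cells by 50%, by MTT. Selectivity index is CC50/EC50.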

[9] = tested on: Human poliovirus 1 strain Sabin; test: Antiviral activity against Poliovirus 1 Sabin ATCC VR 1562 infected in African green monkey Vero 76 cells after 2 days by plaque reduction assay; format: functional, organism-based; conditions: Enterovirus C, ATCC VR 1562, Vero 76, 48 h
Human orthopneumovirus = test: Antiviral activity against Human respiratory syncytial virus A2 ATCC VR 1540 infected in African green monkey Vero 76 cells after 5 days by plaque reduction assay; format: functional, organism-based; conditions: ATCC VR 1540, Vero 76, 120 h; method in brief: as §3
[10] = tested on: Vesicular stomatitis Indiana virus; test: Antiviral activity against Vesicular stomatitis virus Indiana ATCC VR 1540 infected in African green monkey Vero 76 cells after 3 days by plaque reduction assay; format: functional, organism-based; conditions: ATCC VR 1540, Vero 76, 72 h
Vaccinia virus = test: Antiviral activity against Vaccinia virus Lister ATCC VR 1549 infected in African green monkey Vero 76 cells after 3 days by plaque reduction assay; format: functional, organism-based; conditions: Orthopoxvirus vaccinia, ATCC VR 1549, Vero 76, 72 h
Human alphaherpesvirus 1 = test: Antiviral activity against HSV1 KOS ATCC VR 1493 infected in African green monkey Vero 76 cells after 3 days by plaque reduction assay; format: functional, organism-based; conditions: Human alphaherpesvirus 1, KOS ATCC VR1493, Vero 76, 72 h; method in brief: as §3
[11] = Selectivity index, ratio of CC50 for African green monkey Vero 76 cells to EC50 for Coxsackievirus B5 Ohio-1 ATCC VR-29; format: toxicity; conditions: read-out: Ratio CC50/EC50; method in brief: as §3
Coxsackievirus B5 [12] = test: Antiviral activity against Coxsackievirus B5 Ohio-1 ATCC VR 29 infected in African green monkey Vero 76 cells assessed as reduction in viral yield after 72 hrs by plaque reduction assay; format: functional, organism-based
Coxsackievirus B5 [13] = test: Antiviral activity against Coxsackievirus B5 Ohio-1 ATCC VR 29 infected in African green monkey Vero 76 cells assessed as reduction in viral infectivity at 4 to 20 uM after 1 hr by plaque assay; format: functional, organism-based
Method in brief: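 Virucidal test. A CV-B5 suspension (5×10^5 PFU/ml) is incubated with 4 or 20 μM compound, or without, for 1 h at 37 °C. Residual infectivity is then measured by plaque assay on Vero-76 cells.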

Coxsackievirus B5 [14] = test: Antiviral activity against Coxsackievirus B5 Ohio-1 ATCC VR 29 infected in African green monkey Vero 76 cells assessed as reduction in viral titre incubated for 60 mins at 4 degC measured after 24 hrs by plaque assay; format: functional, organism-based
Method in brief: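 Adsorption assay. Vero-76 cells are infected with CV-B5 (m.o.i. 0.1) with or without compound for 60 min at 4 °C. Unbound virus is removed, cells are washed twice with PBS and overlaid with MEM containing 1% methylcellulose. Plaques are counted after 24 h at 37 °C.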

Coxsackievirus B5 [15] = test: Antiviral activity against Coxsackievirus B5 Ohio-1 ATCC VR 29 infected in African green monkey Vero 76 cells assessed as reduction in viral replication at 1 uM measured up to 2 hrs post infection by plaque assay; format: functional, organism-based
Method in brief: (§4)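 Time of addition. Confluent Vero-76 monolayers are infected with CV-B5 at m.o.i. 0.3. Compound at 1 μM is given at −2 to 0 h then removed, at 0 h then removed or kept, or at 2, 4, 6, 8 or 12 h post infection. After 3 days, monolayers are collected and titred by plaque assay, in two independent experiments each done in duplicate.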

Coxsackievirus B5 [16] = test: Antiviral activity against Coxsackievirus B5 Ohio-1 ATCC VR 29 infected in African green monkey Vero 76 cells assessed as reduction in viral titre at 1 uM preincubated for 2 hrs followed by viral infection and subsequent compound washout at 2 hrs post infection by plaque assay; format: functional, organism-based; method in brief: as §4
Coxsackievirus B5 [17] = test: Antiviral activity against Coxsackievirus B5 Ohio-1 ATCC VR 29 infected in African green monkey Vero 76 cells assessed as reduction in viral titre at 1 uM treated simultaneously with viral infection and subsequent compound washout after 2 hrs by plaque assay; format: functional, organism-based; method in brief: as §4
Coxsackievirus B5 [18] = test: Antiviral activity against Coxsackievirus B5 Ohio-1 ATCC VR 29 infected in African green monkey Vero 76 cells assessed as reduction in viral replication at 1 uM measured at 4 to 12 hrs post infection by plaque assay; format: functional, organism-based; method in brief: as §4
Coxsackievirus B5 [19] = test: Antiviral activity against Coxsackievirus B5 Ohio-1 ATCC VR 29 infected in African green monkey Vero 76 cells assessed as reduction in viral titre at 1 uM treated simultaneously with viral infection by plaque assay; format: functional, organism-based; method in brief: as §4

Compound	CC50 [1] [µM]	EC50 [2] [µM]	CC50 [3] [µM]	EC50 [4] [µM]	CC50 [5] [µM]	EC50 (Yellow fever virus) [µM]	EC50 [6] [µM]	CC50 [7] [µM]	EC50 (Coxsackievirus B5 [8]) [µM]	EC50 [9] [µM]	EC50 (Human orthopneumovirus) [µM]	EC50 [10] [µM]	EC50 (Vaccinia virus) [µM]	EC50 (Human alphaherpesvirus 1) [µM]	selectivity ratio [11]	further results
COc1nc2ccc(CSc3ccccn3)cc2nc1OC	28	> 28	> 100	> 100	> 100	> 100	> 100	> 100	> 100	> 100	> 100	> 100	> 100	> 100		
C[C@@]1(O)[C@H](O)[C@@H](CO)O[C@H]1n1cnc2c(=O)[nH]c(N)nc21 [2'-B-METHYL-GUANOSINE]			> 100	1.1	> 100	1.9	1.9									
COc1nc2ccc(CSc3ccc(C(=O)O)cc3)cc2nc1OC	68	> 68	> 100	> 100	65	> 65	> 65	65	0.06	> 65	> 65	> 65	> 65	> 65	1080	
CCOC(=O)c1ccc(SCc2ccc3nc(OC)c(OC)nc3c2)cc1	> 100	> 100	> 100	> 100	> 100	> 100	> 100	> 100	0.09	> 100	> 100	> 100	> 100	> 100	> 1110	Activity (Coxsackievirus B5 [12]): Dose-dependent effect; Activity (Coxsackievirus B5 [13]): inactive; Activity (Coxsackievirus B5 [14]): inactive; Activity (Coxsackievirus B5 [15]): Active; Activity (Coxsackievirus B5 [16]): inactive; Activity (Coxsackievirus B5 [17]): inactive; Activity (Coxsackievirus B5 [18]): inactive; Activity (Coxsackievirus B5 [19]): Active
COc1nc2ccc(CSc3ccc(C(=O)O)cn3)cc2nc1OC	> 100	> 100	> 100	> 100	> 100	> 100	> 100	90	3.8	> 90	> 90	> 90	> 90	> 90	23	
Cc1cc(CCCOc2c(C)cc(-c3noc(C(F)(F)F)n3)cc2C)on1 [PLECONARIL]								> 100	0.005							
CCOC(=O)c1ccc(SCc2ccc3nc(OC)c(OC)nc3c2)nc1	> 100	> 100	> 100	> 100	> 100	> 100	> 100	> 100	0.3	> 100	> 100	> 100	> 100	> 100	> 333	
CCOC(=O)CC[C@H](NC(=O)c1ccccc1SCc1ccc2nc(OC)c(OC)nc2c1)C(=O)OCC	60	> 60	> 100	> 100	> 100	> 100	> 100	> 100	> 100	> 100	> 100	> 100	> 100	> 100		
COc1nc2ccc(CSc3ccc(Cl)c(Cl)c3)cc2nc1OC	48	> 48	> 100	> 100	80	> 80	> 80	75	> 75	> 75	> 75	> 75	> 75	> 75		
